Legend:
[1] = system: Plasmodium falciparum K1 strain (CQ-resistant); assay: P. falciparum in vitro parasite growth inhibition; format: cell-based; settings: for RI (K1/3D7) Resistance Index: ratio of K1 and 3D7 IC50
How it was run: (§1)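 Asynchronous culture (65–75% rings, 0.5% parasitemia, 2.5% hematocrit) in RPMI 1640/0.5% Albumax II/5 µM hypoxanthine. Triplicate 3-fold dilutions, 10.0–0.0412 µg/mL, DMSO ≤0.01% final. 37 °C, 5% CO2, 24 h, then [3H]hypoxanthine 0.2 µCi/well for a further 24 h. Plates frozen, harvested, scintillation-counted. IC50 curve-fitted, mean of independent experiments. SI = KB IC50 (72 h, Alamar Blue)/parasite IC50. RI from K1 and 3D7 IC50s.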

[2] = system: Plasmodium falciparum 3D7 strain (CQ-sensitive); assay: P. falciparum in vitro parasite growth inhibition; format: cell-based
How it was run: as §1

With `CCN(CC)CCCC(C)Nc1ccnc2cc(Cl)ccc12` (stereo not drawn) [CQ, Chloroquine diphosphate] the “SI K1 Selectivity Index” value ([1]; (KB IC50)/(K1 IC50)) was 161, the IC50 ([1]; Plasmodium falciparum, K1, read-out: K1 IC50) was 682 nM and the “RI (K1/3D7) Resistance Index” value [1] was 50.52. The “RI (K1/3D7) Resistance Index” value ([1]; listed as chloroquine) was 50, the “SI 3D7 Selectivity Index” value ([2]; (KB IC50)/(3D7 IC50)) was 8150 and the IC50 ([2]; Plasmodium falciparum, 3D7, read-out: 3D7 IC50) was 13.5 nM.
